Assay results as given in paper PMC9179932 (Nature chemical biology, 2022).
Where two headings read alike, the source gives them in different places. Peptide text beside a SMILES is read from it.

Legend:
[1] = system: MV4;11 cells; experiment: MV4; format: cell-based, human; conditions: for effect on CQ31-induced cell death / LDH release and GSDMD cleavage: WT MV4;11; for effect on CQ31-induced cell death: CQ31 10 μM; for effect on CQ31-induced cell death / effect on VP-OMe- and IP-OMe-induced LDH release and GSDMD cleavage: bortezomib 1 μM, VX-765 50 μM; for effect on CQ31-induced cell death / effect on VP-OMe- and IP-OMe-induced LDH release and GSDMD cleavage / LDH release and GSDMD cleavage in PEPD−/− vs control cells: 6 h; for effect on VP-OMe- and IP-OMe-induced LDH release and GSDMD cleavage: pretreatment; for LDH release and GSDMD cleavage: XP-OMes 1 mM, VbP 2 μM, 14 h; for PI uptake, GSDMD cleavage and LDH release in knockout cells: CASP1−/− and CARD8−/− MV4;11; for LDH release and GSDMD cleavage in PEPD−/− vs control cells: PEPD−/− MV4;11, 1 mM
Summary of the method: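 MV4;11 cells (WT or knockouts) are plated at 5×10^5 per well. Treatments: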

[2] = system: MV4;11 cells; experiment: MV4; format: cell-based; conditions: 1 mM; for pyroptosis in PEPD−/− knockout cells / activity in control cells: 14 h; for lytic cell death / cytotoxicity in MV4;11 cells: PI uptake, CTG, CTF
[3] = system: resting primary T cells; experiment: Pyroptosis in resting primary T cells; format: cell-based, human; conditions: for GSDMD cleavage in resting T cells: 1 mM, 18 h
Summary of the method: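 Primary resting human CD3+ T cells (>90% purity) are thawed in RPMI/10% FBS and cultured with IL-2 30 U ml−1. Cells are treated with 1 mM for 18 h or 10 μM for 24 h. Analysis is by immunoblot for pyroptotic and apoptotic markers, with CTG viability after 24 h. Results are representative of two independent experiments.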

[4] = system: human NLRP1 inflammasome; experiment: Reconstituted human NLRP1 inflammasome in HEK 293T cells; format: cell-based; conditions: XP-OMes 1 mM, VbP 10 μM, CQ31 10 μM, 24 h
Summary of the method: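 For ASC specks, HEK 293T cells (2.5×10^5 per well) are transfected with 10 ng FLAG-NLRP1, 5 ng V5-GFP-ASC and 985 ng RFP plasmid and allowed 24 h expression. They are treated 24 h, Hoechst-stained, and the % of cells with specks is scored by microscopy. For GSDMD cleavage, HEK 293T cells stably expressing CASP1/GSDMD get 0.02 μg NLRP1 and 0.01 μg ASC (2.0 μg total DNA), are treated 16–20 h later for 24 h, and are immunoblotted.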

[5] = system: THP-1 cells; experiment: THP-1 LDH release and GSDMD cleavage immunoblot; format: cell-based, human; conditions: for additional pyroptosis in DPP8/9−/− THP-1 cells: LDH release, GSDMD cleavage, CTG and CTF; for LDH release and GSDMD cleavage: WT THP-1, XP-OMes 1 mM, VbP 2 μM, 24 h; for PI uptake, GSDMD cleavage and LDH release in knockout cells: CASP1−/− and CARD8−/− THP-1
[6] = system: J774.1 macrophages; experiment: Pyroptosis in J774.1 macrophages; format: cell-based, mouse; conditions: VbP 2 μM, 24 h
Summary of the method: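 J774.1 cells are grown in RPMI/10% FBS, plated at 5×10^5 per well and treated 24 h (VbP 2 μM). Supernatant LDH is measured relative to Triton X-100 lysis (n = 3). For the dose series, 2,000 cells per well in 384-well plates get compound by pintool. CTF fluorescence is read after 30 min, then CTG luminescence after 2 min shaking and 10 min at 25 °C (n = 6).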

[7] = system: N/TERT-1 keratinocytes; experiment: NLRP1 inflammasome activation in N/TERT-1 keratinocytes; format: cell-based, human; conditions: XP-OMes 1 mM, VbP 10 μM, CQ31 10 μM, 16 h
Summary of the method: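 N/TERT-1 immortalised keratinocytes seeded at 1×10^5 cells per well in 12-well plates, grown to 70% confluence, then treated with test compound for 16 h. Supernatants assayed for LDH activity with a commercial cytotoxicity kit; inflammasome readouts such as IL-18 processing assessed by immunoblotting.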

[8] = system: RAW264.7 cells; experiment: Pyroptosis in RAW264.7 macrophages; format: cell-based, mouse; conditions: 24 h; for pyroptosis at fivefold higher concentration: 5 mM, CTF and CTG
[9] = biological target: recombinant DPP9 (Homo sapiens, UniProt Q86TI2); experiment: AP-AMC-based DPP9 substrate assay; format: biochemical; conditions: for effect of esterification on DPP9 inhibition: methyl ester vs free dipeptide
Summary of the method: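 Recombinant DPP9 (1 nM) is dispensed into 384-well plates and test compound is added by pintool over a concentration series. Reaction starts with 25 μM AP-AMC. Cleavage is read as rising fluorescence (ex/em 380/460 nm) at 25 °C for 30 min.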

[10] = biological target: NLRP1–DPP9 interaction (Homo sapiens, UniProt Q86TI2); experiment: DPP9 displacement from FLAG-NLRP1 on anti-FLAG beads; format: binding; conditions: VbP 10 μM; VP dipeptide 0.5, 5 mM; CQ31, CQ04 10 μM
[11] = system: VbP-sensitive cell lines, including THP-1 cells; experiment: Viability of VbP-sensitive AML cancer cell lines; format: cell-based, human; conditions: 24 h, CTG
Summary of the method: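 Cell lines grown in RPMI/10% FBS are seeded at 2,000 cells per well in 384-well plates (25 μl). Test compound is pinned in at multiple concentrations and incubated 24 h at 37 °C, 5% CO2. CellTiter-Glo is added, plates are shaken 2 min and held 10 min at 25 °C, and luminescence is read.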

recombinant DPP9, sequence (Q86TI2 whole entry, species assumed): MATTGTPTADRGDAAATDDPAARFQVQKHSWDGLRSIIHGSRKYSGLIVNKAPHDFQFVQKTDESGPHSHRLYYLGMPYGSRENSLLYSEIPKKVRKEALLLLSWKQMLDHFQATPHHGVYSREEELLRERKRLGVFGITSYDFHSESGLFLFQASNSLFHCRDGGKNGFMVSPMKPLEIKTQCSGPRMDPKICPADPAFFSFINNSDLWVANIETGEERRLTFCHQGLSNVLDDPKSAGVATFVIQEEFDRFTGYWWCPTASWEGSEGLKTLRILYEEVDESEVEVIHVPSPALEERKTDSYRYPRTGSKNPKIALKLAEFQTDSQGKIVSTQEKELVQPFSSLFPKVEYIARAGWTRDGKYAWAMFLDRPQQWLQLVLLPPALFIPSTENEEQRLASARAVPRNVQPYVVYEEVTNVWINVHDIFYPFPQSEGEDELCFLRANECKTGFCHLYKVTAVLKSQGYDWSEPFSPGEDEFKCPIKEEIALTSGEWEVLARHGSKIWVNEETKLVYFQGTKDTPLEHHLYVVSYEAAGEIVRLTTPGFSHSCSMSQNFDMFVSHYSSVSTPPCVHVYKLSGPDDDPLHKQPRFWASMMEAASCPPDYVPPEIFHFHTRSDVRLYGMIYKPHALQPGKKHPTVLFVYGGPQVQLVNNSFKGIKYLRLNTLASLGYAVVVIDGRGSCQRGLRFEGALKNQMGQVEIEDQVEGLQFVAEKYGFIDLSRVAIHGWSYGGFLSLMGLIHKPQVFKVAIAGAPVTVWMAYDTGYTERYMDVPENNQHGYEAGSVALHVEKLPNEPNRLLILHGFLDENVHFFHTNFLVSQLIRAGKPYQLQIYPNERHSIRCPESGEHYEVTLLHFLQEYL
NLRP1–DPP9 interaction, sequence (Q86TI2 whole entry): as the sequence (Q86TI2 whole entry, species assumed) above

SMILES: CCO[C@@H]1OC(=O)C[C@@H]1NC(=O)[C@@H]1CCCN1C(=O)[C@@H](NC(=O)c1ccc(N)c(Cl)c1)C(C)(C)C [VX-765, reference compound]
- effect on CQ31-induced cell death [1]: blocked CQ31-induced cell death
- effect on VP-OMe- and IP-OMe-induced LDH release and GSDMD cleavage [1]: completely blocked

SMILES: COC(=O)[C@@H]1CCCN1C(=O)[C@@H](N)CCSC [MP-OMe] (H-Met-Pro-OMe)
- pyroptosis in PEPD−/− knockout cells [2]: induced pyroptosis
- activity in control cells [2]: inactive in control cells

SMILES: CC(C)C[C@H](NC(=O)[C@H](Cc1ccccc1)NC(=O)c1cnccn1)B(O)O [bortezomib, reference compound]
- apoptosis (PARP cleavage) [1]: caused considerable apoptosis
- effect on CQ31-induced cell death [1]: blocked CQ31-induced cell death
- effect on VP-OMe- and IP-OMe-induced LDH release and GSDMD cleavage [1]: completely blocked

SMILES: COC(=O)[C@@H]1CCCN1C(=O)[C@@H](N)CC(C)C [LP-OMe] (H-Leu-Pro-OMe)
- pyroptosis in PEPD−/− knockout cells [2]: induced pyroptosis
- activity in control cells [2]: inactive in control cells

SMILES: CC(C)[C@H](N)C(=O)N1CCC[C@H]1B(O)O [VbP, Val-boroPro, reference compound]
- LDH release and GSDMD cleavage [1]: induced the release of intracellular lactate dehydrogenase (LDH) and GSDMD cleavage
- pyroptosis in resting primary T cells ([3]; 10 μM, 24 h): induced pyroptosis
- ASC speck formation [4]: triggered the formation of ASC specks
- additional pyroptosis in DPP8/9−/− THP-1 cells [5]: did not induce any additional pyroptosis
- LDH release and GSDMD cleavage [5]: induced the release of intracellular lactate dehydrogenase (LDH) and GSDMD cleavage
- activation of mNLRP1B1 (LDH release) [6]: activated mouse NLRP1B allele 1
- NLRP1 inflammasome activation (LDH release, IL-18 cleavage and release) [7]: induced LDH release as well as IL-18 cleavage and release
- activation of mNLRP1B1 (LDH release, GSDMD cleavage) ([8]; VbP 2 μM): activated mouse NLRP1B allele 1

SMILES: CCC(C)C(N)C(=O)N1CCCC1C(=O)O (stereo not drawn) [Ile-Pro, reference compound] (H-Ile-Pro-OH; configuration not given here)
- lytic cell death / cytotoxicity in MV4;11 cells [2]: did not induce lytic cell death
- IC50 [9]: 10 to 15 µM

SMILES: CC(C)[C@H](N)C(=O)N1CCC[C@H]1C(=O)O [Val-Pro, reference compound] (H-Val-Pro-OH)
- lytic cell death / cytotoxicity in MV4;11 cells [2]: did not induce lytic cell death
- IC50 ([9]; read-out: IC50, DPP9 inhibition, Ala-Pro-aminomethylcoumarin (AP-AMC) substrate): 10 to 15 µM
- disruption of NLRP1–DPP9 interaction (DPP9 elution) [10]: had no impact on the NLRP1 ternary complex

SMILES: COC(=O)[C@@H]1CCCN1C(=O)[C@@H](N)C(C)C [VP-OMe] (H-Val-Pro-OMe)
- PI uptake, GSDMD cleavage and LDH release in knockout cells [1]: lack of PI uptake, GSDMD cleavage and LDH release
- LDH release and GSDMD cleavage in PEPD−/− vs control cells [1]: induced more LDH release and GSDMD cleavage
- LDH release and GSDMD cleavage [1]: induced the release of intracellular lactate dehydrogenase (LDH) and GSDMD cleavage
- GSDMD cleavage in resting T cells [3]: induced GSDMD cleavage
- PI uptake, GSDMD cleavage and LDH release in knockout cells [5]: lack of PI uptake, GSDMD cleavage and LDH release
- additional pyroptosis in DPP8/9−/− THP-1 cells [5]: did not induce any additional pyroptosis
- LDH release and GSDMD cleavage [5]: induced the release of intracellular lactate dehydrogenase (LDH) and GSDMD cleavage
- lytic cell death / cytotoxicity in MV4;11 cells [2]: cytotoxic
- effect of esterification on DPP9 inhibition [9]: did not impact DPP9 inhibition
- NLRP1 inflammasome activation (LDH release, IL-18 cleavage and release) [7]: did not induce NLRP1 inflammasome activation
- pyroptosis at fivefold higher concentration [8]: failed to trigger pyroptosis
- concentration inducing cell death [11]: < 5 mM

SMILES: CC[C@H](C)[C@H](N)C(=O)N1CCC[C@H]1C(=O)OC [IP-OMe] (H-Ile-Pro-OMe)
- PI uptake, GSDMD cleavage and LDH release in knockout cells [1]: lack of PI uptake, GSDMD cleavage and LDH release
- LDH release and GSDMD cleavage in PEPD−/− vs control cells [1]: induced more LDH release and GSDMD cleavage
- LDH release and GSDMD cleavage [1]: induced the release of intracellular lactate dehydrogenase (LDH) and GSDMD cleavage
- GSDMD cleavage in resting T cells [3]: induced GSDMD cleavage
- PI uptake, GSDMD cleavage and LDH release in knockout cells [5]: lack of PI uptake, GSDMD cleavage and LDH release
- additional pyroptosis in DPP8/9−/− THP-1 cells [5]: did not induce any additional pyroptosis
- LDH release and GSDMD cleavage [5]: induced the release of intracellular lactate dehydrogenase (LDH) and GSDMD cleavage
- lytic cell death / cytotoxicity in MV4;11 cells [2]: cytotoxic
- effect of esterification on DPP9 inhibition [9]: did not impact DPP9 inhibition
- NLRP1 inflammasome activation (LDH release, IL-18 cleavage and release) [7]: did not induce NLRP1 inflammasome activation
- pyroptosis at fivefold higher concentration [8]: failed to trigger pyroptosis

SMILES: COC(=O)[C@@H]1CCCN1C(=O)[C@@H]1CCCN1 [PP-OMe] (H-Pro-Pro-OMe)
- pyroptosis in PEPD−/− knockout cells [2]: induced pyroptosis
- activity in control cells [2]: inactive in control cells
